Our source for the Activity, inhibition and IC50 values is ChEMBL document CHEMBL4020842, “Discovery of N1-(4-((7-Cyclopentyl-6-(dimethylcarbamoyl)-7 H-pyrrolo[2,3- d]pyrimidin-2-yl)amino)phenyl)- N8-hydroxyoctanediamide as a Novel Inhibitor Targeting Cyclin-dependent Kinase 4/9 (CDK4/9) and Histone Deacetlyase1 (HDAC1) against Malignant Cancer” (J Med Chem, 2018).

In experiment [1] the test system is HepG2. As to the kind of experiment: Cell cycle arrest in human HepG2 cells assessed as decrease in S-phase at 625 nM after 24 hrs by propidium iodide staining based flow cytometry. Format: functional. The procedure, abridged: (§1)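 Cells were exposed for 24 h to a range of concentrations (625 nM, 2.5 and 10 µM), with DMSO vehicle as control. They were then stained with propidium iodide and analysed by flow cytometry to obtain the percentages of cells in G0/G1, S and G2 phases.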
Background: In flow cytometry, cells or beads pass a laser one at a time.

In experiment [2] the test system is HepG2. As to the kind of experiment: Cell cycle arrest in human HepG2 cells assessed as accumulation at G0/G1 phase at 625 nM after 24 hrs by propidium iodide staining based flow cytometry. Format: functional. The procedure, abridged:
as §1

Experiment [3] relates to MDA-MB-231. Briefly: Induction of apoptosis in human MDA-MB-231 cells assessed as live cells at 10 uM after 48 hrs by annexin V-FITC/propidium iodide staining based flow cytometry (reference value: 98.1%). Format: functional.
The target in experiment [4] is T1, Histone deacetylase 1 (Homo sapiens, UniProt Q13547). Briefly: Inhibition of HDAC1 in human NCI-H460 cells assessed as increase in p53 phosphorylation at Ser15 residue at 1 to 5 uM after 48 hrs by Western blot method. Format: cell-based.
Experiment [5] concerns HepG2. Briefly: Cytotoxicity against human HepG2 cells assessed as reduction in cell viability after 72 hrs by CCK8 assay. Format: functional, cell-based. Particulars: HepG2, 72 h. (Tetrazolium assays rely on reduction of a dye to a coloured formazan, in cell work by metabolically active cells.)
A further experiment concerns the target CDK4/CDK9 (Homo sapiens) (UniProt P11802+P50750). As to the kind of experiment: Inhibition of CDK4/CDK9 in human MDA-MB-231 cells assessed as reduction in Rb phosphorylation at Ser807/811 residues at 1 uM after 48 hrs by Western blot method. Format: cell-based. A general note: In western blotting, separated proteins are transferred to a membrane and probed.

For experiment [6], the system named is Hep 3B2. Briefly: Induction of apoptosis in human Hep3B cells assessed as necrotic cells at 5 uM after 48 hrs by annexin V-FITC/propidium iodide staining based flow cytometry (reference value: 4.97%). Format: functional.
In experiment [7] the test system is HepG2. As to the kind of experiment: Cell cycle arrest in human HepG2 cells assessed as accumulation at G2 phase at 2.5 to 10 uM after 24 hrs by propidium iodide staining based flow cytometry. Format: functional. The gist of the method:
as §1

The subject of the next experiment is T47D. Briefly: Cell cycle arrest in human T47D cells assessed as accumulation at G0/G1 phase at 625 nM after 24 hrs by propidium iodide staining based flow cytometry. Format: functional. The procedure, abridged:
as §1

For experiment [8], the target named is T1, Histone deacetylase 1. As to the kind of experiment: Inhibition of HDAC1 in human A549 cells assessed as increase in acetylated histone-H3 level at 0.1 to 1 uM after 24 hrs by immunofluorescence assay. Format: cell-based.
The test system of experiment [9] is Hep 3B2. Briefly: Induction of apoptosis in human Hep3B cells assessed as live cells at 5 uM after 48 hrs by annexin V-FITC/propidium iodide staining based flow cytometry (reference value: 97.9%). Format: functional.
The next experiment concerns A549. As to the kind of experiment: Induction of apoptosis in human A549 cells assessed as live cells at 10 uM after 48 hrs by annexin V-FITC/propidium iodide staining based flow cytometry (reference value: 92.7%). Format: functional.
The subject of experiment [10] is MDA-MB-231. As to the kind of experiment: Induction of apoptosis in human MDA-MB-231 cells assessed as early apoptotic cells at 10 uM after 48 hrs by annexin V-FITC/propidium iodide staining based flow cytometry (reference value: 0.4%). Format: functional.
For another experiment, the system named is NCI-H460. As to the kind of experiment: Induction of apoptosis in human NCI-H460 cells assessed as early apoptotic cells at 1 uM after 48 hrs by annexin V-FITC/propidium iodide staining based flow cytometry (reference value: 0.11%). Format: functional.

Activity calls are given as the source filed them. The rule behind the calls is not given here.

For orientation: IC50 means the midpoint of a concentration-inhibition curve.

T1 sequence (Q13547 whole entry): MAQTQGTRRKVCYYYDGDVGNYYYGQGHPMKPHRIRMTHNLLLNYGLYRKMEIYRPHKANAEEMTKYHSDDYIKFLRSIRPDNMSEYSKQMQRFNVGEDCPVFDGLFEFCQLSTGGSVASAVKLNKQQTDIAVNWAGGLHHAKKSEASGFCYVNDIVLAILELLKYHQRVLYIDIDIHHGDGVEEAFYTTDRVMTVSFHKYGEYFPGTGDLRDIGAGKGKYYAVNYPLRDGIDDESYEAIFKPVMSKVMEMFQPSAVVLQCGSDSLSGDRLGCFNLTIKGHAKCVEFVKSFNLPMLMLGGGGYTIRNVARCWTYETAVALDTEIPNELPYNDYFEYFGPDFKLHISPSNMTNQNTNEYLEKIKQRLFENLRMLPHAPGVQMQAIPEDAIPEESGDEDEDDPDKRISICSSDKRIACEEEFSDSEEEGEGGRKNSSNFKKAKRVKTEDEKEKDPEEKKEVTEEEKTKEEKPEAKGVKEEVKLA
Chain of CDK4/CDK9 (Homo sapiens) (P11802 whole entry, looked up): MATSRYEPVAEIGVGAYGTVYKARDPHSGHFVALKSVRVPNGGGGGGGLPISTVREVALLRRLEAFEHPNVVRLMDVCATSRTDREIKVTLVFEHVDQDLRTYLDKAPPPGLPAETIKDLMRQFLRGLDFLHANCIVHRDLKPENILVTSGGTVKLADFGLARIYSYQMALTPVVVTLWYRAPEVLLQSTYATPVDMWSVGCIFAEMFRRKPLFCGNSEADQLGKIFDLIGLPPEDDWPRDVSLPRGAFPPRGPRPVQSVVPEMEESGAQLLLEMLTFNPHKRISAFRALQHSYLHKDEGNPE
Chain of CDK4/CDK9 (Homo sapiens) (P50750 whole entry, looked up): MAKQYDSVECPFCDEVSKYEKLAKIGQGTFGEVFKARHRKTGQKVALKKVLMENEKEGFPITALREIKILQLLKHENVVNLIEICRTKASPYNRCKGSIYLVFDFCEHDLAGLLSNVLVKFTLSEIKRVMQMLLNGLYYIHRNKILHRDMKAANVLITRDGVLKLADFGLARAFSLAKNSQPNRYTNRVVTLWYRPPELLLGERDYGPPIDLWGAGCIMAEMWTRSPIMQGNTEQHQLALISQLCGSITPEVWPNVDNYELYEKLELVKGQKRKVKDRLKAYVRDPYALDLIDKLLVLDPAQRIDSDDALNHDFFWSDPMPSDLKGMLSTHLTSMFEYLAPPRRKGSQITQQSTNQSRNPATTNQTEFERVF

Take `CN(C)C(=O)c1cc2cnc(Nc3ccc(NC(=O)CCCCCCC(=O)NO)cc3)nc2n1C1CCCC1`: the result with HepG2 [1], in the experiment on HepG2 [2], with HepG2 [7] and in the experiment on T47D was Active. Moreover, the Activity with MDA-MB-231 [3] came out at 87.1%; in the experiment on Hep 3B2 [6], 2.08%; in the experiment with Hep 3B2 [9], 81%; in the experiment with A549, 59.8%; with MDA-MB-231 [10], 5.09%; in the experiment on NCI-H460 it was 0.28%. The inhibition entry at Histone deacetylase 1 [4], on CDK4/CDK9 (Homo sapiens) and at Histone deacetylase 1 [8] was “Active” in each case. Moreover, in the experiment on HepG2 [5], the IC50 came to 3.37 µM.
